ChEMBL document CHEMBL4406830, “Galloyl esters of trans-stilbenes are inhibitors of FASN with anticancer activity on non-small cell lung cancer cells” (Eur J Med Chem, 2019)
Activity calls are given as the source filed them. The rule behind the calls is not given here.

Assays:
[1] = Selectivity index, ratio of IC50 for human SAE cells lacking FASN expression to IC50 for human NCI-H1299 cells expressing FASN expression
Outline: (§1)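 Index is the SAEC IC50 divided by the IC50 in the FASN-expressing NSCLC line. IC50s came from MTS viability after 72 h exposure at 37 °C, 5% CO2, DMSO 0.1% v/v. Absorbance was read at 490 nm after 2 h. The fit was % viability against log concentration, with 4 technical repeats and 3 independent experiments. NSCLC lines were grown in RPMI/10% FBS; SAEC in BEGM.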

[2] = biological target: Fatty acid synthase (Homo sapiens) (UniProt P49327); assay: Inhibition of FASN in human PC9 cells harboring FASN expression and EGFR delE746-A750 mutant assessed as disruption of AKT/FASN positive feedback loop by measuring reduction in AKT expression at 1 uM after 48 hrs by Western immunoblot based densitometric assay relative to control; assay type: cell-based
Outline: (§2)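 PC-9 or H1703 cells were seeded at 8 × 10^5 per 100 mm dish and treated for 48 h at 1 or 5 µM (or 5, 50 and 100 µM). RIPA lysates were BCA-quantified and run on 8% SDS-PAGE, then transferred to PVDF. Blots were probed for FASN, AKT, phospho-AKT S473 and GAPDH and detected by ECL. Bands were quantified by densitometry and normalised to vehicle control.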

[3] = Ratio of compound kinetic solubility to [1,1'-Biphenyl]-4,4'-diyl bis(3,4,5-trihydroxybenzoate)] kinetic solubility in universal buffer at pH 7.4 measured at 25 degC after 24 hrs by UV/Visible spectroscopic analysis; assay type: physicochemical; settings: pH 7.4, 24 h
[4] = biological target: Fatty acid synthase (Homo sapiens) (UniProt P49327); assay: Inhibition of FASN in human PC9 cells harboring FASN expression and EGFR delE746-A750 mutant assessed as disruption of AKT/FASN positive feedback loop by measuring reduction in phosphorylated AKT expression at 5 uM after 48 hrs by Western immunoblot based densitometric assay relative to control; assay type: cell-based; outline: as §2
NCI-H1703 [5] = assay: Induction of apoptosis in human NCI-H1703 cells expressing FASN assessed as increase in late apoptotic cells at 5 uM after 72 hrs by Annexin-V FITC/PI staining-based flow cytometry; assay type: functional, cell-based
[6] = biological target: Fatty acid synthase (Homo sapiens) (UniProt P49327); assay: Inhibition of FASN in human NCI-H1703 cells expressing FASN assessed as disruption of AKT/FASN positive feedback loop by measuring ratio of phosphoAKT/AKT expression at 1 uM after 48 hrs in presence of exogenous lipid concentrate by Western immunoblot based densitometric assay relative to control; assay type: cell-based
Outline: (§3)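 PC-9 (2 µM) or H1703 (1 µM) cells were treated with compound, with or without lipid concentrate (1% v/v per figure legend), for 48 h. Cells were lysed in RIPA buffer and lysates run on SDS-PAGE western blots for FASN, AKT, phospho-AKT S473 and GAPDH. Bands were quantified by densitometry and normalised to untreated control.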

[7] = biological target: Fatty acid synthase (Homo sapiens) (UniProt P49327); assay: Inhibition of FASN in human PC9 cells harboring FASN expression and EGFR delE746-A750 mutant assessed as disruption of AKT/FASN positive feedback loop by measuring decrease in FASN expression after 48 hrs by Western immunoblot assay; assay type: cell-based; outline: as §2
[8] = biological target: Fatty acid synthase (Homo sapiens) (UniProt P49327); assay: (§4) Inhibition of FASN in human PC9 cells harboring FASN expression and EGFR delE746-A750 mutant assessed as disruption of AKT/FASN positive feedback loop by measuring decrease in FASN expression at 1 uM after 48 hrs by Western immunoblot based densitometric assay relative to control; assay type: cell-based; outline: as §2
[9] = biological target: Fatty acid synthase (Homo sapiens) (UniProt P49327); assay: Inhibition of FASN in human PC9 cells harboring FASN expression and EGFR delE746-A750 mutant assessed as disruption of AKT/FASN positive feedback loop by measuring reduction in phosphorylated AKT expression at 1 uM after 48 hrs by Western immunoblot based densitometric assay relative to control; assay type: cell-based; outline: as §2
[10] = Selectivity index, ratio of IC50 for human SAE cells lacking FASN expression to IC50 for human NCI-H1650 cells expressing FASN; outline: as §1
NCI-H1703 [11] = assay: Antiproliferative activity against human NCI-H1703 cells expressing FASN assessed as cell viability at 1 uM after 72 hrs in presence of exogenous lipid concentrate by MTS assay; assay type: functional, cell-based
Outline: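 Cells were treated as in the MTS viability assay. After 6 h, chemically defined lipid concentrate was added to 2% v/v final. Incubation continued for a further 72 h, then viability was read by MTS at 490 nm. Cells were treated at 2 µM (PC-9) or 1 µM (H1703). Mean ± SD, n = 3, compared with compound alone.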

PC-9 = assay: Antiproliferative activity against human PC9 cells harboring FASN expression and EGFR delE746-A750 mutant assessed as reduction in cell viability after 72 hrs by MTS assay; assay type: functional, cell-based; settings: PC-9, 72 h
Outline: (§5)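 ATCC-sourced cells. H1299, H1650, H1703 and PC-9 were grown in RPMI 1640 with 10% FBS. A549 was grown in high-glucose DMEM with 10% FBS and 1 mM pyruvate. SAEC was grown in BEGM. Cells were seeded at 3 × 10^3 per well (H1650 3.5 × 10^3) and left to attach overnight. Serial dilutions from DMSO stocks were added, 0.1% DMSO final, for 72 h at 37 °C, 5% CO2. Medium was replaced, MTS added, and A490 read after 2 h. IC50 was taken from % viability versus log concentration, 3 experiments.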

NCI-H1703 [12] = assay: Antiproliferative activity against human NCI-H1703 cells expressing FASN assessed as growth inhibition at 25 uM after 72 hrs by MTS assay relative to control; assay type: functional; settings: NCI-H1703, 72 h
Outline: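 H1703 cells were treated with a single 25 µM concentration for 72 h. Viability was measured by MTS at 490 nm, with 0.1% DMSO and media-only correction, relative to untreated control. Mean ± SD of n = 3 independent determinations, unpaired t test against control.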

[13] = biological target: Fatty acid synthase (Homo sapiens) (UniProt P49327); assay: Inhibition of FASN in human PC9 cells harboring FASN expression and EGFR delE746-A750 mutant assessed as disruption of AKT/FASN positive feedback loop by measuring decrease in FASN expression at 5 uM after 48 hrs by Western immunoblot based densitometric assay relative to control; assay type: cell-based; outline: as §2
[14] = Cytotoxicity against human SAE cells lacking FASN expression assessed as reduction in cell viability after 72 hrs by MTS assay; assay type: cell-based; outline: as §5
[15] = biological target: Fatty acid synthase (Homo sapiens) (UniProt P49327); assay: Inhibition of FASN in human NCI-H1703 cells expressing FASN assessed as disruption of AKT/FASN positive feedback loop by measuring decrease in AKT expression at 5 uM after 48 hrs by Western immunoblot based densitometric assay relative to control; assay type: cell-based; outline: as §2
[16] = biological target: Fatty acid synthase (Homo sapiens) (UniProt P49327); assay: as §4, with “ratio of phosphoAKT/AKT” for “decrease in FASN”, “2” for “1”, “hrs in presence of exogenous lipid concentrate” for “hrs”; assay type: cell-based; outline: as §3
[17] = biological target: Fatty acid synthase (Homo sapiens) (UniProt P49327); assay: Inhibition of FASN in human PC9 cells harboring FASN expression and EGFR delE746-A750 mutant assessed as disruption of AKT/FASN positive feedback loop by measuring reduction in AKT expression at 5 uM after 48 hrs by Western immunoblot based densitometric assay relative to control; assay type: cell-based; outline: as §2

Fatty acid synthase (Homo sapiens), sequence (P49327 whole entry, looked up): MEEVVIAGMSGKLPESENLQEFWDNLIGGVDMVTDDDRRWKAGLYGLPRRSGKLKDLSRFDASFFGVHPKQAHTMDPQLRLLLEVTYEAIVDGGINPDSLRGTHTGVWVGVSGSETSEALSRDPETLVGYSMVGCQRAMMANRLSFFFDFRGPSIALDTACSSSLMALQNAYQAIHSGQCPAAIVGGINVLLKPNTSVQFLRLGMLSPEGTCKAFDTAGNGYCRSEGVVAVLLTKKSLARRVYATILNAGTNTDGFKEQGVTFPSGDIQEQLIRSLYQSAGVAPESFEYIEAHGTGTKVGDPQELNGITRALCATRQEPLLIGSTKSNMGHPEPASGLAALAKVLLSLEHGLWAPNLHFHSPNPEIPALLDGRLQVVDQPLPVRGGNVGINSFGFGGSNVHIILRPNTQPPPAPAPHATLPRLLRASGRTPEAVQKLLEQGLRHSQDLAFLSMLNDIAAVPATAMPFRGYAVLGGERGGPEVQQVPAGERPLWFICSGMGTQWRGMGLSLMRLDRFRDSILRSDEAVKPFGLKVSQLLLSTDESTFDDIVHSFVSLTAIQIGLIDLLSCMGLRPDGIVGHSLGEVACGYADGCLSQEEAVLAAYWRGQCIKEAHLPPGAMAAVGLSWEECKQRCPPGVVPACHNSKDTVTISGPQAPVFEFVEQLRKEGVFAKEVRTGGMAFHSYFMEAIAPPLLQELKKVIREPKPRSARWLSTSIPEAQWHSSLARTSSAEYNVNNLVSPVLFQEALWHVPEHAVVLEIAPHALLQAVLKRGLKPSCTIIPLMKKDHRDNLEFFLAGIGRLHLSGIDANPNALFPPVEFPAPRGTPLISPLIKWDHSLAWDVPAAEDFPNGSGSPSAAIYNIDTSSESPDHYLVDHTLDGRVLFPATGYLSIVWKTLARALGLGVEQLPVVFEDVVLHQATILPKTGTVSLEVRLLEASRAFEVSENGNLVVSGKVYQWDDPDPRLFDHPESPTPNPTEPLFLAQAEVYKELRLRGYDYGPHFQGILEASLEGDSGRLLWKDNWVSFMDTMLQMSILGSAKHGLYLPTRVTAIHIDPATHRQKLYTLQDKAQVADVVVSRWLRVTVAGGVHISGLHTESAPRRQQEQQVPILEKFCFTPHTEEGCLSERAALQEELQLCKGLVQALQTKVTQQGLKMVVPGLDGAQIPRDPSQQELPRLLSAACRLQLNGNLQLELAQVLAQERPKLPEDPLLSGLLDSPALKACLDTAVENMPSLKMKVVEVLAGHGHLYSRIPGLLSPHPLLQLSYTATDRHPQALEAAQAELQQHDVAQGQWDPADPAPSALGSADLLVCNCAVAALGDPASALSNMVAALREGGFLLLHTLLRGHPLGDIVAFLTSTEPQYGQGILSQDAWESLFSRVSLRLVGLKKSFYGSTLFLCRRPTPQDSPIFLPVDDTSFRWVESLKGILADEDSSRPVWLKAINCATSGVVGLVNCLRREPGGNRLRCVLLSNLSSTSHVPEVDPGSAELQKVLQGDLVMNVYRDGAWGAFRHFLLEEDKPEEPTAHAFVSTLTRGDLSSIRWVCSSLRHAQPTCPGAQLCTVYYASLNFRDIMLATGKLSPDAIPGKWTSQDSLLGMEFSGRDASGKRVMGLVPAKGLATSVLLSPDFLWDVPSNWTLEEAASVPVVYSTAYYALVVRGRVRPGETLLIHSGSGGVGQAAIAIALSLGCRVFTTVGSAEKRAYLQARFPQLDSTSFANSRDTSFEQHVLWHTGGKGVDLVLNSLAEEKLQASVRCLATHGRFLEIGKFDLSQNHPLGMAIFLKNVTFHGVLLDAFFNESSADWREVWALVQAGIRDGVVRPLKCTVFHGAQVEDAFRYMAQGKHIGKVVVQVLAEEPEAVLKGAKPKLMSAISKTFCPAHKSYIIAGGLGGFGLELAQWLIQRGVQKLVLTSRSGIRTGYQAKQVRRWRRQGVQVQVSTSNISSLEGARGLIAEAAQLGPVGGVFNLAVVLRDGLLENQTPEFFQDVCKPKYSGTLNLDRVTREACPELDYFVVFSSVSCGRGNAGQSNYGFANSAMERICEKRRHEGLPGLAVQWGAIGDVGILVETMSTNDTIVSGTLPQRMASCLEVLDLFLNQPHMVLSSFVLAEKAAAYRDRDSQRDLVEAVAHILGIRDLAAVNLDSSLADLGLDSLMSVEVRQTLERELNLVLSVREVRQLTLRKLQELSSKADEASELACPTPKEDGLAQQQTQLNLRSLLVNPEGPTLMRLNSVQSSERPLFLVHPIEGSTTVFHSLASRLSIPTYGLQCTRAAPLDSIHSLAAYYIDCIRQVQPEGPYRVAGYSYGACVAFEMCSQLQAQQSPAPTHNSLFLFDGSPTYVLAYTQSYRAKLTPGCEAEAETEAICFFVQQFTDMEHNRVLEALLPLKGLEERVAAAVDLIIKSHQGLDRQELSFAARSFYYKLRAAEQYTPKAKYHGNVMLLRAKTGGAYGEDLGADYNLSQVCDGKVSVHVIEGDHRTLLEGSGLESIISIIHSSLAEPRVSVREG

| Ratio [2] | Ratio [3] | Ratio [4] | Ratio [6] | inhibition [7] | Ratio [8] | Ratio [9] | IC50 (PC-9) | Ratio [13] | Ratio [15] | Ratio [16] | Ratio [17] | SMILES | Ratio IC50 [1] | Activity (NCI-H1703 [5]) | Ratio IC50 [10] | inhibition (NCI-H1703 [11]) | inhibition at 25 µM (NCI-H1703 [12]) | IC50 [14] |
| --- | --- | --- | --- | --- | --- | --- | --- | --- | --- | --- | --- | --- | --- | --- | --- | --- | --- | --- |
| 1.04 | 6 to 15 | 0.2 | 0.62 | Dose-dependent effect | 0.92 | 0.88 | 2.3 µM | 0.49 | 0.01 | 0.57 | 0.18 | O=C(Oc1ccc(/C=C/c2ccc(OC(=O)c3cc(O)c(O)c(O)c3)cc2)cc1)c1cc(O)c(O)c(O)c1 | 1.5 | Active | 2 | inactive | > 50% | 5 µM |
| 0.58 | 15 | 0.29 | 0.61 | Dose-dependent effect | 0.86 | 0.53 | 5 µM | 0.65 | 0.11 | 0.87 | 0.12 | O=C(Oc1ccc(/C=C/c2cccc(OC(=O)c3cc(O)c(O)c(O)c3)c2)cc1)c1cc(O)c(O)c(O)c1 | 2.2 | Active | 0.5 | inactive | > 50% | 6.8 µM |
